Source: PubChem
NPY Y1 blocker: NPY-Y1 (human) receptor antagonism; P25929; HEK293-CNG Y1 cells, membrane potential fluorescence; NPY at EC95, then isoproterenol; inhibition, % at 3.6 µM; actives 1% (n = 200,000); AID 1040;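 active = inhibition above the campaign mean inhibition of all tested compounds plus 3 SD, cut at about 20% in these data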;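 also: 0% = DMSO wells given NPY plus isoproterenol and 100% = isoproterenol alone without NPY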
Target sequence (P25929 whole entry, looked up): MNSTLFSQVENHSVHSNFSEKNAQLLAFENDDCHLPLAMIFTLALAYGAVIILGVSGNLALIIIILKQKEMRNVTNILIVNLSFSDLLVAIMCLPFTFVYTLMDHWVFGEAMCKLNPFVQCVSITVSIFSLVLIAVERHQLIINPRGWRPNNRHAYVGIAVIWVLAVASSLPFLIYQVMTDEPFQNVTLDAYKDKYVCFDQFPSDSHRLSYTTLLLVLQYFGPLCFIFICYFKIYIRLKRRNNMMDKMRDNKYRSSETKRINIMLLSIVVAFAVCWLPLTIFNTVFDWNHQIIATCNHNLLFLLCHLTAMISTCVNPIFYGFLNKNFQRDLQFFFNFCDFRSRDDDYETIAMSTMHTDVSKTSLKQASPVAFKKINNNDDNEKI
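Test system – HEK293 Y1/CNG channel cell line · Also added – NPY agonist 25 nM, then isoproterenol 1 µM plus Ro 20-1724 25 µM · Compound dosing – one concentration, 3.6 µM, in 0.4% DMSO · Schedule – compound incubation 1 h at room temperature, readout 45 min post-stimulation · Technique – fluorescence, membrane potential probe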
NPY1 pot ag: potentiators or agonists of human neuropeptide Y receptor Y1. P25929. NPY-Y1 expressing cells, potentiator/agonist activation. activation, % at 3.6 µM. actives 0.37% (n = 220,000). AID 1304; in the data active = activation above about 33%, passing the limit was not always enough;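 also: cells stimulated with NPY at EC10 then isoproterenol at EC100; 0% = low agonist plus stimulus and 100% = saturating agonist plus stimulus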
Hsp70 act: switches on Hsp70 transcription; HeLa Hsp70 promoter luciferase reporter, luminescence; scaled: vehicle 0, proteasome-inhibitor control 100%; activation, % at 10 µM; actives 0.04% (n = 200,000); AID 1203;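 active = activation above the mean across all tested compounds plus 3 SD, cutoff set per campaign, cut at about 5.5% in these data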;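 also: 100% = MG132 at 30 µM as the positive control and 0% = DMSO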
NPY-Y2 PAM-ag: potentiators or agonists of human neuropeptide Y receptor Y2. P49146. cells expressing NPY-Y2, potentiator/agonist read-out. activation, % at 3.6 µM. actives 0.45% (n = 220,000). AID 1359; in the data active = activation above about 27%;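 also: cells stimulated with NPY near EC25 plus isoproterenol at EC100; 0% = vehicle plus submaximal agonist and 100% = vehicle plus saturating agonist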
Wee1 stabilizer: blocks degradation of human Wee1 kinase | P30291 | actives 1.2% (n = 220,000) | AID 1321 | HeLa Luc-Wee1K328M stability, luciferase luminescence; 100% = proteasome inhibitor MG132 effect | reporter increase, % at 5 µM;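 active = activation above the mean of all tested compounds plus 3 SD, set per screening run, cut at about 8.8% in these data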;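 also: cells exposed to compound for 20 h before luminescence read; 0% = DMSO alone and 100% = MG132 at 30 µM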
NPY Y2 blocker: blocks the human neuropeptide Y Y2 receptor | P49146 | NPY-Y2 expressing cells, antagonist mode | AID 793 | actives 0.99% (n = 140,000) | inhibition, % at 2.7 µM; in the data active = inhibition above about 17%;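 also: 0% = vehicle with agonist challenge and 100% = reference antagonist with challenge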
An asterisk follows results filed as active; nt = not tested or not shown. Sampled rows, rich in hits. Any-hit rate of the full collection: about 3%.

SMILES	NPY Y1 blocker	NPY1 pot ag	Hsp70 act	NPY-Y2 PAM-ag	Wee1 stabilizer	NPY Y2 blocker
Cc1cc(/C=C(\C#N)c2nnc(N3CCOCC3)n2-c2ccccc2)c(C)n1-c1ccccc1	5.6	25.4	-0.4	24.8	10.0*	3.5
O=C(NNC1=NCCCCC1)Nc1cccc(Cl)c1	-5.8	-8.2	0.2	-3.9	0.1	nt
COc1ccc(C2Nc3ccccc3C(=O)N2Cc2ccco2)cc1COc1ccc(NC(C)=O)cc1 (stereo not given)	2.8	-11.5	-0.4	-11.6	1.5	2.8
COc1ccccc1N(C(=O)c1snc(C(N)=O)c1N)C(C(=O)NCCC(C)C)c1ccco1 (stereo not given)	8.7	-33.1	-0.2	-13.6	-3.4	9.4
CC(C)N1C(=O)c2ccccc2N(Cc2ccccc2)S1(=O)=O	nt	1.1	nt	-0.2	10.4*	nt
C(=N\Nc1nc2ccccc2[nH]1)/c1cccc2nccnc12	nt	-17.5	nt	-2.1	2.1	nt
O=C(Oc1cccc(NC(=O)c2ccco2)c1)c1cccc(S(=O)(=O)N2CCCCC2)c1	2.2	16.3	0.1	-1.1	1.9	5.8
Cc1ccc(Nc2nc3ccccc3c(=O)s2)cc1C	1.9	-15.6	-0.3	10.9	10.0*	-3.6
O=C(NC1CCCCC1)C1CCCN(S(=O)(=O)c2cnc[nH]2)C1 (stereo not given)	2.7	8.0	-0.1	10.9	-3.0	-0.2
COc1ccc2[nH]cc(C(=O)CCl)c2c1	nt	10.2	nt	0.5	1.6	nt
COCCN(C(=O)C(C)C)c1nnc(-c2cccc(C)c2)s1	0.0	9.5	-0.5	1.6	0.0	3.4
Cc1nnsc1C(=O)NNc1c(Cl)cccc1Cl	nt	8.1	nt	13.6	9.0*	nt
Cc1c(/C=N/NC(=O)C(C)(C)Oc2ccc(Cl)cc2)cnn1C	1.9	9.3	-0.3	-9.3	9.9*	3.7
COc1ccccc1-n1c(=O)c(C#N)c(-c2ccc([N+](=O)[O-])cc2)c2cc(C(=O)c3ccccc3O)cnc21	nt	73.1*	nt	49.5*	-1.9	nt
CCCCCC(=O)Nc1nc(C)c(-c2csc(Nc3ccc(Cl)cc3)n2)s1	8.5	-9.2	-0.2	10.2	1.6	3.7
CCN(CC)CC(=O)N1c2ccccc2Oc2c(c(=O)n(C)c(=O)n2C)C1c1cccc([N+](=O)[O-])c1 (stereo not given)	nt	7.6	nt	-12.2	-4.4	nt
CCOc1ccc2c(c1)-c1c(ssc1=S)C(C)(C)N2	-14.0	44.4*	-0.1	44.5*	-0.5	-9.9
O=C(Cn1ncc(Cl)c(Cl)c1=O)NC1CCS(=O)(=O)C1 (stereo not given)	nt	12.5	nt	-19.9	9.5*	nt
Cc1ccc(NC(=O)c2ccccc2N(C)S(=O)(=O)c2ccccc2)c(C)c1	-1.9	8.4	-0.1	-0.3	1.8	2.2
O=C(Nc1ccc(F)cc1)Nc1cc(OCC(F)(F)F)cc(OCC(F)(F)F)c1	-14.4	65.5*	-0.4	53.6*	1.1	-3.1
CCOC(=O)C1CCN(C(=O)c2cc3cc(Br)ccc3oc2=O)CC1	3.7	-17.5	0.0	2.3	6.3	nt
CCc1ccc(-c2nc(CN3CCC(C(=O)NCc4ccccc4OC)CC3)c(C)o2)cc1	21.1*	-57.8	-0.2	-17.1	2.7	18.0*
O=C1c2ccccc2C(=O)N1CCCCN(C(=O)c1ccc([N+](=O)[O-])cc1)c1ccc(Cl)cc1	17.4	67.0*	-0.3	95.4*	1.6	11.9
CC1(Br)C2CCCC1C2S(=O)(=O)c1ccccc1 (stereo not given)	1.7	1.2	-0.1	-5.5	-0.3	0.6
Cc1nc(C)c(C(=O)Nc2ccccc2)s1	-3.0	-24.7	-0.2	-6.0	-1.5	5.8
SMILES	NPY Y1 blocker	NPY1 pot ag	Hsp70 act	NPY-Y2 PAM-ag	Wee1 stabilizer	NPY Y2 blocker
OCCNc1ncnc2c1c(-c1ccccc1)c(-c1ccccc1)n2Cc1ccco1	3.3	1.3	0.1	-3.5	1.1	12.7
c1ccc2sc(-c3ccc4c(c3)OCO4)nc2c1	1.8	-11.1	-0.3	-5.0	14.3*	3.0
COc1ccc(C(c2c(N)[nH]c(=S)[nH]c2=O)c2c(N)[nH]c(=S)[nH]c2=O)cc1	nt	-6.9	nt	-11.4	-3.0	nt
CC(C)CCNC(=O)C(c1ccco1)N(Cc1cccs1)C(=O)Cn1nnc2ccccc21 (stereo not given)	23.7*	-26.0	-0.4	-19.2	7.0	13.9
CS(=O)c1nc(-c2ccc(Br)cc2)cc(-c2ccccc2)c1C#N (stereo not given)	-9.2	101.2*	0.0	66.0*	2.9	1.8
COC(=O)c1ccc(NC(=S)NNC(=O)CC(C)C)cc1	-0.5	-1.6	-0.5	-1.2	10.0*	2.2
C=C(C)COc1ccc(-c2[nH]ncc2Oc2ccccc2OC)c(O)c1	-3.9	-13.5	-0.1	-2.0	-1.1	-1.1
O=c1[nH]c(SCc2cccc(Cl)c2)nc2[nH]ncc12	9.9	-13.8	0.2	-18.8	-0.8	nt
Cc1ccc(S(=O)(=O)N(Cc2ccc(Cl)cc2)c2ccccc2C(=O)NCc2ccco2)cc1	29.2*	-109.5	-0.4	-11.6	-0.2	32.2*
CCCn1nnnc1NCc1c(F)cccc1Cl	-2.8	-3.5	-0.2	7.3	-1.7	nt
COCCCNC(=S)N(Cc1cccnc1)Cc1ccc(OC)c(OC)c1	-2.9	-1.1	-0.2	-0.9	1.8	1.9
O=C1c2ccccc2CCC12N=NCC2c1ccccc1 (stereo not given)	2.3	6.9	0.0	4.2	0.2	1.0
Cc1cc(C)n(-c2nc3ccccc3c(=O)n2OCC(=O)Nc2c(C)cccc2C)n1	7.2	-12.7	-0.4	4.5	-2.5	4.3
CCN(CC)S(=O)(=O)c1ccc2nc(NC(=O)c3ccco3)sc2c1	7.2	-4.2	0.1	-13.1	9.6*	nt
Cc1ccc(C(=O)COc2nc(C)nc3ccccc23)cc1	-1.0	-0.5	-0.1	3.2	-1.0	nt
O=C(COc1ccccc1F)N/N=C1\CCCc2ccccc21	1.3	12.5	0.2	1.2	10.7*	3.5
Cc1[nH]nc2c1C(c1ccc(N(C)C)cc1)C1=C(CC(C)(C)CC1=O)N2 (stereo not given)	20.5*	-2.3	-0.3	-22.4	-2.1	nt
O=C1CCC(C(=O)N(Cc2ccco2)C2(C(=O)NC3CCCC3)CCCCC2)N1 (stereo not given)	21.7*	-26.0	-0.2	6.0	-1.8	23.2*
COP(=O)(OC)c1nc(-c2cccc3ccccc23)oc1NCc1ccccc1	1.0	-1.7	-0.4	9.9	0.1	1.2
COc1cccc2cc(C(=O)n3ccc(C)n3)c(=O)oc12	-2.9	-12.3	0.4	3.4	-2.1	0.8
CC(=O)/C(N=Nc1c(C)n(C)n(-c2ccccc2)c1=O)=C(\C)O	-0.8	18.4	-0.2	3.2	-1.9	nt
CC(=O)OC1CCC(OC(C)=O)c2c1n([O-])c(C)c(C)[n+]2=O (stereo not given)	-1.4	2.8	0.1	6.7	10.5*	1.9
CCC(=O)Oc1ccc2ccccc2c1CNC(=O)c1ccccc1	2.7	-0.3	-0.4	0.5	2.3	2.1
Cc1ccccc1N1CCN(CCCN2C(=O)CC(=C(c3ccccc3)c3ccccc3)C2=O)CC1	-19.3	105.3*	-0.1	99.1*	2.0	4.3
Cn1nc(-c2ccc(OCC(=O)NCC3CCCO3)cc2)c2ccccc2c1=O (stereo not given)	-4.1	-2.1	0.0	-5.3	9.6*	-2.5
COC(=O)C1=C(C)NC2=C(C(=O)CCC2)C1c1cccs1 (stereo not given)	1.0	13.0	-0.1	-1.5	-2.3	0.0
COc1ccc(-c2cc(C(F)(F)F)nc(SCC(=O)Nc3cc(C)on3)n2)cc1OC	6.7	-2.5	-0.1	8.6	5.4	22.4*
